Assays:
[1] = system: TNF-α-induced NF-κB activity; assay type: cell-based, human; conditions: at 50 μM; TNF-α 2 ng/mL, 6 h
[2] = Chemical stability of 2 monitored by 1H and 13C NMR; assay type: physicochemical; conditions: in DMSO-d6 at room temperature (20 °C), after a month
Outline: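 1D 1H and 13C spectra were recorded at 400 MHz or 500 MHz. Conversion was judged from a second set of NMR signals assigned to the C-8′ dehydration product.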

[3] = system: HEK293 cell line; assay: Cytotoxicity / survival in HEK293 cells, same conditions as the NF-κB assay; assay type: cell-based, human
[4] = system: Xanthomonas oryzae; conditions: cited from earlier work
[5] = system: dicotyledons; conditions: cited from earlier work

## 9′-deoxy-8′,8′-dihydroxyherbicidin B [Compound 2]
[1]
  NF-κB % inhibition: 96.2 ± 4.9%
[2]
  conversion of 2 to 2a (dehydration at C-8′): ~70%
[3]; % survival at a concentration of 50 μM
  NF-κB % survival: 45.1 ± 5.7%
[3]; read-out: HEK293 cell line cytotoxicity IC50, same conditions as the NF-κB assay
  IC50: 13.7 ± 3.3 µM

## C/C=C(\CO)C(=O)O[C@H]1[C@H](O)[C@@H](C(=O)OC)O[C@@H]2C[C@H]3O[C@@H](n4cnc5c(N)ncnc54)[C@H](OC)[C@H]3O[C@]21O [Compound 4, Herbicidin A]
[4]
  growth inhibition of Xanthomonas oryzae: significantly inhibited the growth
[5]
  herbicidal activity: herbicidal
  toxicity toward dicotyledons: selectively toxic

## aureonucleomycin [Compound 9]
[4]
  growth inhibition of Xanthomonas oryzae: significantly inhibited the growth
[5]
  herbicidal activity: herbicidal
  toxicity toward dicotyledons: selectively toxic

## COC(=O)[C@H]1O[C@@H]2C[C@H]3O[C@@H](n4cnc5c(N)ncnc54)[C@H](OC)[C@H]3O[C@@]2(O)[C@@H](O)[C@@H]1O [Compound 5, Herbicidin B]
[4]
  growth inhibition of Xanthomonas oryzae: significantly inhibited the growth
[5]
  herbicidal activity: herbicidal
  toxicity toward dicotyledons: selectively toxic

From article PMC3993885 (Journal of Natural Products, 2014)
